Measurements gathered from unrelated publications.
Protocols differ between the studies behind these lines.
G protein-coupled receptor 88: G protein-coupled receptor 88 (Homo sapiens, UniProt Q9GZN0)
CDK13: Cyclin-dependent kinase 13 (CDK13, Homo sapiens, UniProt Q14004)
Cnr2: Cannabinoid receptor 2 (Cnr2, Mus musculus, UniProt P47936)

`CCC[C@@H](C)COc1ccc([C@@H](CO)C(=O)N[C@H](C)c2ccccc2)cc1` has an Emax of 105% (G protein-coupled receptor 88; cAMP, agonist, TR-FRET; CHO).
For `COc1ncccc1-c1cnn2ccc(N3CCN(C(=O)OC(C)C)CC3)nc12`, the remaining binding was 95% (CDK13; binding, competition with immobilised ligand; 1 µM).
`CCCC#Cc1ccc([C@@H](CO)C(=O)N[C@H](C)c2ccccc2)cc1` gave an Emax of 92% (G protein-coupled receptor 88; cAMP, agonist, TR-FRET).
The remaining binding of `Nc1ncc(-c2nc(N3CCOCC3)nc(N3CCOCC3)n2)c(C(F)F)n1` is reported as 91% (5'-AMP-activated protein kinase catalytic subunit alpha-1 (PRKAA1, Homo sapiens, UniProt Q13131); cell-free assay, competition with immobilised ligand; 10 µM).
`CCOC(=O)[C@](CC)(CCC[S+]([O-])CCOCCOCCNC(=O)OC(C)(C)C)NC(=O)c1ccc(C2CC2)c(Cc2ccc(F)cc2)n1` (some centres unmarked) has an Emax of 79% (Cnr2; cAMP, agonist).
With `Cn1cc(-c2cc(F)cc(N3CCn4c(cc5c4CCCC5)C3=O)c2CO)cc(Nc2ccc(N3CCN(C4COC4)CC3)cn2)c1=O` the inhibition was 23% (Platelet-derived growth factor receptor alpha (PDGFRA, Homo sapiens, UniProt P16234); enzyme activity, inhibitor; 0.1 µM).
`CC[C@H](NC(=O)OCc1ccccc1)C(=O)N[C@H](C(=O)N[C@@H](CC(C)C)C(=O)N(C)N(C#N)CCC(N)=O)C(C)(C)C` gave a kon of 17300 M⁻¹ s⁻¹ (Procathepsin L (CTSL, Homo sapiens, UniProt P07711); enzyme activity, inhibitor).
The ΔTm of `Cc1nc2c(=O)n(C)c(=O)nc-2n(C)n1` is reported as -2.94 °C (Protein disulfide-isomerase (P4HB, Homo sapiens, UniProt P07237); thermal stability, DSF; 10 µM).
`CC[C@H](C)COc1ccc([C@@H](CO)C(=O)N[C@H](C)c2ccccc2)cc1` has an Emax of 88% (G protein-coupled receptor 88; cAMP, agonist, TR-FRET).
`Cn1cc(-c2cccc(N3CCc4c(sc5c4CC(C)(C)C5)C3=O)c2CO)cc(Nc2ccncn2)c1=O` has an inhibition of -4% (Platelet-derived growth factor receptor alpha (PDGFRA, Homo sapiens, UniProt P16234, T674I); enzyme activity, inhibitor; 1 µM).
`CCCc1ccc(-c2ccc([C@@H](CO)C(=O)N[C@H](C)c3ccccc3)cc2)cc1` has an Emax of 96% (G protein-coupled receptor 88; cAMP, agonist, TR-FRET).
`Cc1nn(C)cc1-c1nc2c(N3CCN(Cc4ccc(Cl)cc4)CC3)c(Cl)cnc2[nH]1` gave a remaining binding of 77% (CDK13; binding, competition with immobilised ligand; 1 µM).
For `CCOC(=O)C(CC)(CCCSCCOCCOCCOCCNC(=O)OC(C)(C)C)NC(=O)c1ccc(C2CC2)c(Cc2ccc(F)cc2)n1` (centres unmarked), the Emax was 87% (Cnr2; cAMP, agonist).
`C#Cc1n[nH]c2c(-c3cn([C@@H](C)c4ccccn4)c(=O)[nH]c3=O)cc(F)cc12` gave an inhibition of 13.6% (Protein kinase C theta type (PRKCQ, Homo sapiens, UniProt Q04759); enzyme activity, inhibitor; 0.1 µM).
